Test results reported in ChEMBL document CHEMBL1134591, “N-Aryl sulfonyl homocysteine hydroxamate inhibitors of matrix metalloproteinases: further probing of the S(1), S(1)', and S(2)' pockets” (J Med Chem, 2001).

Tests used:
[1] = target: Matrix metalloproteinase-9 (Homo sapiens, UniProt P14780); test: In vitro inhibition of human matrix metalloprotease-9
How it was run: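 APMA-activated enzyme, fluorogenic quenched peptide substrate Dnp-Pro-Cha-Gly-Cys(Me)-His-Ala-Lys(Nma)-NH₂, cleaved between Gly and Cys; inhibition read as substrate cleavage, reported as IC50 (nM).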

Interstitial collagenase = target: T1, Interstitial collagenase (Homo sapiens, UniProt P03956); test: In vitro inhibition of human matrix metalloprotease-1
T1 sequence (P03956 whole entry): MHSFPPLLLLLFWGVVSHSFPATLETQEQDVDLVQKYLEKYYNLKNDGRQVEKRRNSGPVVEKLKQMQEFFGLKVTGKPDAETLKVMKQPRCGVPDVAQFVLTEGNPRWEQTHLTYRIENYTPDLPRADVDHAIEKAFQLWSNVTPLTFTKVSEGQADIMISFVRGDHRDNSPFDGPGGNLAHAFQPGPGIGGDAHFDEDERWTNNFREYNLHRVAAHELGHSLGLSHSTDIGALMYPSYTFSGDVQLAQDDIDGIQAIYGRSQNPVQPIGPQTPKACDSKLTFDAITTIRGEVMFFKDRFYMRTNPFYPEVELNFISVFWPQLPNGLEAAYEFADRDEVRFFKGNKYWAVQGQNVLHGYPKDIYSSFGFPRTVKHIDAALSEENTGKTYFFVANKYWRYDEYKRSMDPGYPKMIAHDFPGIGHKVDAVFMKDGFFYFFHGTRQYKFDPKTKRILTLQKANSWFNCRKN

Stromelysin-1 = Stromelysin-1 (Homo sapiens, UniProt P08254); test: In vitro inhibitory activity against matrix metalloprotease-3
Chain of Stromelysin-1 (P08254 whole entry): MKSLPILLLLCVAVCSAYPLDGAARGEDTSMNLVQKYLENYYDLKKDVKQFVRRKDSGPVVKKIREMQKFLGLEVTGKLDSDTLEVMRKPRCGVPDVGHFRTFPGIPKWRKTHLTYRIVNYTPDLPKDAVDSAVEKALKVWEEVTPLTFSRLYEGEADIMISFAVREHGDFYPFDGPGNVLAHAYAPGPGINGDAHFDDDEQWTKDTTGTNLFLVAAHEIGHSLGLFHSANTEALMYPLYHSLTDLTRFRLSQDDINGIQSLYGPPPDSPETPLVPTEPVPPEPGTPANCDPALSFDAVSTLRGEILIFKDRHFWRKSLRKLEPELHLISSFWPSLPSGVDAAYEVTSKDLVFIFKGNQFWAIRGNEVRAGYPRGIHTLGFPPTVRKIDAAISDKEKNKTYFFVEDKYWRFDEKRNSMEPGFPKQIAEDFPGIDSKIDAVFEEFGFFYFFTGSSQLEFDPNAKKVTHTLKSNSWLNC
How it was run: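 MMP-3 activated with APMA (4-aminophenylmercuric acetate); cleavage of quenched fluorogenic substrate (7-methoxycoumarin-4-yl)-Arg-Pro-Lys-Pro-Tyr-Ala-Nva-Trp-Met-Lys(Dnp)-NH₂ at the Ala–Nva bond monitored; IC50 (nM) derived.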

[2] = target: 72 kDa type IV collagenase (Homo sapiens, UniProt P08253); test: In vitro inhibition of human matrix metalloprotease-2
Chain of 72 kDa type IV collagenase (P08253 whole entry): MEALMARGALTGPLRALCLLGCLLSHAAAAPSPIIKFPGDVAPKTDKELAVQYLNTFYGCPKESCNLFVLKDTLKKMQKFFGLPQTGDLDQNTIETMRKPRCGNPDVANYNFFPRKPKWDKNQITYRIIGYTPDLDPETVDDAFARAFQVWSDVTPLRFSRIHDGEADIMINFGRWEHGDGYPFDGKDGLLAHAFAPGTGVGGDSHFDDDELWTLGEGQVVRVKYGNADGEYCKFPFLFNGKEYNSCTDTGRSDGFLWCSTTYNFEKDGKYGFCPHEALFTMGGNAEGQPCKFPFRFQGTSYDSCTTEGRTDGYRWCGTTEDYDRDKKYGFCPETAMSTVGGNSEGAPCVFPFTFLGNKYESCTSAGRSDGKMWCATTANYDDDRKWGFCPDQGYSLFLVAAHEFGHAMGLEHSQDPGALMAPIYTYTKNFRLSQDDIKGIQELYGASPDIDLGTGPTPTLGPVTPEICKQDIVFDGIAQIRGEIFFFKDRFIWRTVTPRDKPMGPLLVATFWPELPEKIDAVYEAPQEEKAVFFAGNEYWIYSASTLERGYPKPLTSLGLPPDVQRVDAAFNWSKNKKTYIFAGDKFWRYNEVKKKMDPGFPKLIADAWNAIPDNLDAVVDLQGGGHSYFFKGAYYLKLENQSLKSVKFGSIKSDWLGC

Collagenase 3 = Collagenase 3 (Homo sapiens, UniProt P45452); test: In vitro inhibition of human matrix metalloprotease-13

Chain of Matrix metalloproteinase-9 (P14780 whole entry): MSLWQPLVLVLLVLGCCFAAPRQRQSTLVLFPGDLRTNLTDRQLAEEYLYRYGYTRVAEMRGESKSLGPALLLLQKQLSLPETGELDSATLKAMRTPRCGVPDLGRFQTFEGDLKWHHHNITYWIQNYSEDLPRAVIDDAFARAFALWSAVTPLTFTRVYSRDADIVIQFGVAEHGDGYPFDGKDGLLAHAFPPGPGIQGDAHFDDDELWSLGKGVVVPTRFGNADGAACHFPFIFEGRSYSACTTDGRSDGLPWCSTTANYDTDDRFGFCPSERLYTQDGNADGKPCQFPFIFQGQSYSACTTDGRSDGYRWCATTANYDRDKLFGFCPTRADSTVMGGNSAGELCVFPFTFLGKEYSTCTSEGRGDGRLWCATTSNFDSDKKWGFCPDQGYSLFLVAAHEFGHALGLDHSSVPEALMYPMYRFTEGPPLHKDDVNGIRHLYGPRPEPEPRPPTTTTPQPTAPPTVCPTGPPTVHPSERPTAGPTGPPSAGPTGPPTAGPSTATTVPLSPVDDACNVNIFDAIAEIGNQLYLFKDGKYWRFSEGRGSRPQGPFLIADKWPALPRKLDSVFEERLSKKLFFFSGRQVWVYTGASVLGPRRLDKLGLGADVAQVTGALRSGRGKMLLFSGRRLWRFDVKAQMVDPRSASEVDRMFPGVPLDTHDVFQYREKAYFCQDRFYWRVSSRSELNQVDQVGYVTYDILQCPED

IC50 [1] | IC50 (Interstitial collagenase) | IC50 (Stromelysin-1) | IC50 [2] | IC50 (Collagenase 3) | Structure (SMILES)
0.2 nM | 19 nM | 0.9 nM | 0.7 nM | 0.7 nM | COc1ccc(CNC(=O)CN(C(CCSCc2ccccc2)C(=O)NO)S(=O)(=O)c2ccc(OC)cc2)cc1 (centres undefined)
149 nM |  | 705 nM | 1810 nM | 407 nM | COc1ccc(S(=O)(=O)N(CC(C)C)C(CCSCc2c(F)c(F)c(F)c(F)c2F)C(=O)NO)cc1 (centres undefined)
0.2 nM |  | 20 nM | 30 nM |  | COc1ccc(S(=O)(=O)N(CC(C)C)C(CCSCc2ccc(-c3ccccc3)cc2)C(=O)NO)cc1 (centres undefined)
0.2 nM | 16 nM | 1.6 nM | 1 nM | 0.8 nM | COc1ccc(S(=O)(=O)N(CC(=O)NC2CCCCC2)C(CCSCc2ccccc2)C(=O)NO)cc1 (centres undefined)
< 0.1 nM | 104 nM | 0.7 nM | 0.7 nM | 12 nM | COc1ccc(S(=O)(=O)N(CC(C)C)C(CCSCc2ccccc2)C(=O)NO)cc1 (centres undefined)
0.5 nM |  | 4.2 nM | 1.6 nM | 3.2 nM | CC(C)CN(C(CCSCc1ccccc1)C(=O)NO)S(=O)(=O)c1ccc(Oc2ccccc2)cc1 (centres undefined)
8 nM |  | 29 nM |  |  | COc1ccc(S(=O)(=O)N(CC(C)C)C(CCSCc2ccc(OCc3ccccc3)cc2)C(=O)NO)cc1 (centres undefined)
7 nM | 384 nM | 45 nM | 53 nM | 96 nM | CCC(C(=O)NO)N(CC(C)C)S(=O)(=O)c1ccc(OC)cc1 (centres undefined)
0.2 nM | 39 nM | 1.1 nM | 0.4 nM | 0.4 nM | COc1ccc(S(=O)(=O)N(CC(=O)NC(c2ccccn2)c2ccccn2)C(CCSCc2ccccc2)C(=O)NO)cc1 (centres undefined)
0.2 nM |  | 2.2 nM | 1.2 nM | 1.1 nM | COc1ccc(S(=O)(=O)N(CC(=O)NCc2cccnc2)C(CCSCc2ccccc2)C(=O)NO)cc1 (centres undefined)
4.3 nM | 164 nM | 15.1 nM | 16 nM | 14 nM | CC(C)CN(C(CCSCc1ccccc1)C(=O)NO)S(=O)(=O)c1ccc(Br)cc1 (centres undefined)
1.88 nM |  |  | 8.82 nM |  | COc1ccc(S(=O)(=O)N(CC(=O)NC(C2CCCCC2)C2CCCCC2)C(CCSCc2ccccc2)C(=O)NO)cc1 (centres undefined)
0.01 nM |  |  | 0.3 nM |  | COc1ccc(S(=O)(=O)N(CC(=O)NCC2CCCCC2)C(CCSCc2ccccc2)C(=O)NO)cc1 (centres undefined)
0.6 nM | 36 nM | 4.7 nM | 1.6 nM | 2.3 nM | COc1ccc(S(=O)(=O)N(CC(=O)NCc2cc(OC)cc(OC)c2)C(CCSCc2ccccc2)C(=O)NO)cc1 (centres undefined)
0.5 nM |  | 3.7 nM | 2.3 nM | 4.5 nM | COc1ccc(S(=O)(=O)N(CC(=O)NC(c2ccccc2)c2ccccc2)C(CCSCc2ccccc2)C(=O)NO)cc1 (centres undefined)
0.3 nM | 49 nM | 2.5 nM | 1.2 nM | 1.6 nM | COc1ccc(S(=O)(=O)N(CC(=O)NCc2c(OC)cc(OC)cc2OC)C(CCSCc2ccccc2)C(=O)NO)cc1 (centres undefined)

Structure (SMILES) | IC50 [1] | IC50 (Interstitial collagenase) | IC50 (Stromelysin-1) | IC50 [2] | IC50 (Collagenase 3)
COc1ccc(S(=O)(=O)N(CC(=O)NCc2ccccc2)C(CCSCc2ccccc2)C(=O)NO)cc1 (centres undefined) | 0.2 nM | 51 nM | 1.6 nM | 0.7 nM | 0.5 nM
COc1ccc(S(=O)(=O)N(CC(C)C)C(CCS(=O)(=O)Cc2ccccc2)C(=O)NO)cc1 (centres undefined) | 0.9 nM | 396 nM | 10.3 nM | 4.22 nM | 11.8 nM
COc1ccc(S(=O)(=O)N(CC(C)C)C(CCSCc2cccc(OC)c2)C(=O)NO)cc1 (centres undefined) | 3.2 nM | 297 nM | 5.7 nM | 3.78 nM | 5.3 nM
COc1ccc(S(=O)(=O)N(CC(=O)N2CCOCC2)C(CCSCc2ccccc2)C(=O)NO)cc1 (centres undefined) | 29 nM | 532 nM | 195 nM | 16 nM | 23 nM
COc1ccc(S(=O)(=O)N(CC(C)C)C(CCSCc2cccnc2)C(=O)NO)cc1 (centres undefined) | 3 nM | 126 nM | 6.2 nM | 6.3 nM | 16.2 nM
CC(C)CN(C(CCSCc1ccccc1)C(=O)NO)S(=O)(=O)c1ccc(-c2ccccc2)cc1 (centres undefined) | 2.5 nM |  | 90 nM | 4.1 nM | 3.8 nM
COc1ccc(S(=O)(=O)N(CC(C)C)C(CCSCc2ccsc2)C(=O)NO)cc1 (centres undefined) | 1 nM | 188 nM | 5.4 nM | 3.2 nM | 5.1 nM
